ChEMBL document CHEMBL4814057, “4-4-(Anilinomethyl)-3-[4-(trifluoromethyl)phenyl]-1H-pyrazol-1-ylbenzoic acid derivatives as potent anti-gram-positive bacterial agents” (Eur J Med Chem, 2021)
≈ marks a conversion by molar mass, not a printed value. Calls of active or inactive are those of the source. No cut-off for these calls is given here.

Experiments:
[1] = system: Enterococcus faecalis; assay: Antimicrobial activity against vancomycin-susceptible Enterococcus faecalis ATCC 29212 assessed as bacterial growth inhibitions by CLSI protocol based microdilution method
[2] = system: Enterococcus faecium; assay: Antimicrobial activity against vancomycin-resistant Enterococcus faecium ATCC 700221 assessed as bacterial growth inhibitions by CLSI protocol based microdilution method; assay type: functional
[3] = system: Staphylococcus aureus; assay: Antimicrobial activity against methicillin-resistant Staphylococcus aureus ATCC 33591 assessed as bacterial growth inhibitions by CLSI protocol based microdilution method; assay type: functional
[4] = system: Staphylococcus aureus; assay: Antimicrobial activity against antibiotic-resistant Staphylococcus aureus BM-2312 assessed as bacterial growth inhibitions by CLSI protocol based microdilution method; assay type: functional
[5] = system: Staphylococcus aureus; assay: Antimicrobial activity against methicillin-resistant Staphylococcus aureus ATCC 33592 assessed as bacterial growth inhibitions by CLSI protocol based microdilution method; assay type: functional
[6] = system: Staphylococcus aureus; assay: Antimicrobial activity against methicillin-resistant Staphylococcus aureus ATCC 700699 assessed as bacterial growth inhibitions by CLSI protocol based microdilution method; assay type: functional
[7] = system: Staphylococcus aureus; assay: Antimicrobial activity against methicillin-susceptible Staphylococcus aureus ATCC 25923 assessed as bacterial growth inhibitions by CLSI protocol based microdilution method; assay type: functional
[8] = system: Bacillus subtilis; assay: Antimicrobial activity against Bacillus subtilis ATCC 6623 assessed as bacterial growth inhibitions by CLSI protocol based microdilution method; assay type: functional
Outline: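 Broth microdilution starting at 50 µg/ml with 2-fold serial dilutions; run in triplicate.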

[9] = system: Staphylococcus epidermidis; assay: Antimicrobial activity against methicillin-resistant Staphylococcus epidermidis ATCC 700296 assessed as bacterial growth inhibitions by CLSI protocol based microdilution method; assay type: functional

`O=C(O)c1ccc(-n2cc(CNc3ccc(Br)c(Cl)c3F)c(-c3ccc(C(F)(F)F)cc3)n2)cc1` was tested, and the MIC [1] was 0.78 µg/mL (≈ 1.37 µM).
`O=C(O)c1ccc(-n2cc(CNc3cc(F)c(C(F)(F)F)c(F)c3)c(-c3ccc(C(F)(F)F)cc3)n2)cc1` was tested, and the MIC [1] was 12.5 µg/mL (≈ 23.1 µM), the MIC [2] was 6.25 µg/mL (≈ 11.5 µM) and the MIC [3] was 1.56 µg/mL (≈ 2.88 µM). It also gave an MIC [4] of 1.56 µg/mL (≈ 2.88 µM), an MIC [5] of 1.56 µg/mL (≈ 2.88 µM) and an MIC [6] of 1.56 µg/mL (≈ 2.88 µM). For the same compound, the MIC [7] was 1.56 µg/mL (≈ 2.88 µM), the MIC [8] was 0.78 µg/mL (≈ 1.44 µM) and the MIC [9] was 3.12 µg/mL (≈ 5.76 µM).
In the case of `O=C(O)c1ccc(-n2cc(CNc3cccc(Cl)c3)c(-c3ccc(C(F)(F)F)cc3)n2)cc1`, the MIC [1] is reported as 12.5 µg/mL (≈ 26.5 µM), the MIC [2] is reported as 0.78 µg/mL (≈ 1.65 µM) and the MIC [3] is reported as 0.78 µg/mL (≈ 1.65 µM). It also gave an MIC [4] of 1.56 µg/mL (≈ 3.31 µM), an MIC [5] of 1.56 µg/mL (≈ 3.31 µM) and an MIC [6] of 0.78 µg/mL (≈ 1.65 µM). For the same compound, the MIC [7] was 1.56 µg/mL (≈ 3.31 µM), the MIC [8] was 0.78 µg/mL (≈ 1.65 µM) and the MIC [9] was 3.12 µg/mL (≈ 6.61 µM).
`O=C(O)c1ccc(-n2cc(CNc3ccc(F)c(Cl)c3)c(-c3ccc(C(F)(F)F)cc3)n2)cc1` gave an MIC [1] of 6.25 µg/mL (≈ 12.8 µM), an MIC [2] of 1.56 µg/mL (≈ 3.18 µM) and an MIC [3] of 0.78 µg/mL (≈ 1.59 µM). It also gave an MIC [4] of 0.78 µg/mL (≈ 1.59 µM), an MIC [5] of 0.78 µg/mL (≈ 1.59 µM) and an MIC [6] of 1.56 µg/mL (≈ 3.18 µM). The MIC [7] was 0.78 µg/mL (≈ 1.59 µM), the MIC [8] was 0.78 µg/mL (≈ 1.59 µM) and the MIC [9] was 3.12 µg/mL (≈ 6.37 µM).
`O=C(O)c1ccc(-n2cc(CNc3ccc(Br)c(Cl)c3)c(-c3ccc(C(F)(F)F)cc3)n2)cc1` showed an MIC [1] of 1.56 µg/mL (≈ 2.83 µM), an MIC [2] of 0.78 µg/mL (≈ 1.42 µM) and an MIC [3] of 0.78 µg/mL (≈ 1.42 µM). It also gave an MIC [4] of 0.78 µg/mL (≈ 1.42 µM), an MIC [5] of 0.78 µg/mL (≈ 1.42 µM) and an MIC [6] of 0.78 µg/mL (≈ 1.42 µM). It also gave an MIC [7] of 0.78 µg/mL (≈ 1.42 µM), an MIC [8] of 0.78 µg/mL (≈ 1.42 µM) and an MIC [9] of 0.78 µg/mL (≈ 1.42 µM).
`O=C(O)c1ccc(-n2cc(CNc3cccc(C(F)(F)F)c3)c(-c3ccc(C(F)(F)F)cc3)n2)cc1` was tested, and the MIC [1] was 6.25 µg/mL (≈ 12.4 µM), the MIC [2] was 1.56 µg/mL (≈ 3.09 µM) and the MIC [3] was 0.78 µg/mL (≈ 1.54 µM). The MIC [4] was 1.56 µg/mL (≈ 3.09 µM), the MIC [5] was 0.78 µg/mL (≈ 1.54 µM) and the MIC [6] was 0.38 µg/mL (≈ 0.752 µM). It also gave an MIC [7] of 1.56 µg/mL (≈ 3.09 µM), an MIC [8] of 0.78 µg/mL (≈ 1.54 µM) and an MIC [9] of 1.56 µg/mL (≈ 3.09 µM).
`O=C(O)c1ccc(-n2cc(CNc3ccc(F)c(F)c3F)c(-c3ccc(C(F)(F)F)cc3)n2)cc1` was tested, and the MIC [1] was “inactive”, the MIC [2] was 3.12 µg/mL (≈ 6.35 µM) and the MIC [3] was 1.56 µg/mL (≈ 3.17 µM). The MIC [4] was 1.56 µg/mL (≈ 3.17 µM), the MIC [5] was 1.56 µg/mL (≈ 3.17 µM) and the MIC [6] was 1.56 µg/mL (≈ 3.17 µM). The MIC [7] was 1.56 µg/mL (≈ 3.17 µM), the MIC [8] was 0.78 µg/mL (≈ 1.59 µM) and the MIC [9] was 3.12 µg/mL (≈ 6.35 µM).
Compound `O=C(O)c1ccc(-n2cc(CNc3ccc(Br)c(C(F)(F)F)c3)c(-c3ccc(C(F)(F)F)cc3)n2)cc1` has an MIC [2] of 0.78 µg/mL (≈ 1.33 µM), an MIC [3] of 0.78 µg/mL (≈ 1.33 µM) and an MIC [4] of 3.12 µg/mL (≈ 5.34 µM). It also gave an MIC [5] of 3.12 µg/mL (≈ 5.34 µM), an MIC [6] of 3.12 µg/mL (≈ 5.34 µM) and an MIC [7] of 3.12 µg/mL (≈ 5.34 µM). The MIC [8] was 3.12 µg/mL (≈ 5.34 µM) and the MIC [9] was 12.5 µg/mL (≈ 21.4 µM).
Work on `O=C(O)c1ccc(-n2cc(CNc3cc(Cl)cc(C(F)(F)F)c3)c(-c3ccc(C(F)(F)F)cc3)n2)cc1` yielded an MIC [1] of 6.25 µg/mL (≈ 11.6 µM), an MIC [2] of 0.78 µg/mL (≈ 1.44 µM) and an MIC [3] of 0.78 µg/mL (≈ 1.44 µM). It also gave an MIC [4] of 0.78 µg/mL (≈ 1.44 µM), an MIC [5] of 0.78 µg/mL (≈ 1.44 µM) and an MIC [6] of 0.78 µg/mL (≈ 1.44 µM). For the same compound, the MIC [7] was 0.78 µg/mL (≈ 1.44 µM), the MIC [8] was 0.78 µg/mL (≈ 1.44 µM) and the MIC [9] was 1.56 µg/mL (≈ 2.89 µM).
Work on `O=C(O)c1ccc(-n2cc(CNc3ccc(N4CCOCC4)c(C(F)(F)F)c3)c(-c3ccc(C(F)(F)F)cc3)n2)cc1` yielded an MIC [1] of 1.56 µg/mL (≈ 2.64 µM), an MIC [2] of 0.78 µg/mL (≈ 1.32 µM) and an MIC [3] of 0.78 µg/mL (≈ 1.32 µM). It also gave an MIC [4] of 1.56 µg/mL (≈ 2.64 µM), an MIC [5] of 0.78 µg/mL (≈ 1.32 µM) and an MIC [6] of 0.78 µg/mL (≈ 1.32 µM). It also gave an MIC [7] of 0.78 µg/mL (≈ 1.32 µM), an MIC [8] of 0.78 µg/mL (≈ 1.32 µM) and an MIC [9] of 1.56 µg/mL (≈ 2.64 µM).
With `O=C(O)c1ccc(-n2cc(CNc3ccc(Cl)c(Cl)c3)c(-c3ccc(C(F)(F)F)cc3)n2)cc1` the MIC [2] was 0.78 µg/mL (≈ 1.54 µM), the MIC [3] was 0.78 µg/mL (≈ 1.54 µM) and the MIC [4] was 0.78 µg/mL (≈ 1.54 µM). For the same compound, the MIC [5] was 0.78 µg/mL (≈ 1.54 µM), the MIC [6] was 1.56 µg/mL (≈ 3.08 µM) and the MIC [7] was 0.78 µg/mL (≈ 1.54 µM). The MIC [8] was 0.78 µg/mL (≈ 1.54 µM).
Compound `O=C(O)c1ccc(-n2cc(CNc3cc(Br)cc(C(F)(F)F)c3)c(-c3ccc(C(F)(F)F)cc3)n2)cc1` has an MIC [1] of 0.78 µg/mL (≈ 1.33 µM), an MIC [2] of 0.78 µg/mL (≈ 1.33 µM) and an MIC [3] of 3.12 µg/mL (≈ 5.34 µM). The MIC [4] was 0.78 µg/mL (≈ 1.33 µM), the MIC [5] was 0.78 µg/mL (≈ 1.33 µM) and the MIC [6] was 0.78 µg/mL (≈ 1.33 µM). The MIC [7] was 0.78 µg/mL (≈ 1.33 µM), the MIC [8] was 0.78 µg/mL (≈ 1.33 µM) and the MIC [9] was 1.56 µg/mL (≈ 2.67 µM).
`O=C(O)c1ccc(-n2cc(CNc3ccc(Cl)cc3)c(-c3ccc(C(F)(F)F)cc3)n2)cc1` gave an MIC [1] of 6.25 µg/mL (≈ 13.2 µM), an MIC [2] of 1.56 µg/mL (≈ 3.31 µM) and an MIC [3] of 1.56 µg/mL (≈ 3.31 µM). The MIC [4] was 1.56 µg/mL (≈ 3.31 µM), the MIC [5] was 1.56 µg/mL (≈ 3.31 µM) and the MIC [6] was 1.56 µg/mL (≈ 3.31 µM). It also gave an MIC [7] of 1.56 µg/mL (≈ 3.31 µM), an MIC [8] of 0.78 µg/mL (≈ 1.65 µM) and an MIC [9] of 3.12 µg/mL (≈ 6.61 µM).
`O=C(O)c1ccc(-n2cc(CNc3ccc(F)c(F)c3)c(-c3ccc(C(F)(F)F)cc3)n2)cc1` gave an MIC [1] of 12.5 µg/mL (≈ 26.4 µM), an MIC [2] of 3.12 µg/mL (≈ 6.59 µM) and an MIC [3] of 1.56 µg/mL (≈ 3.3 µM). It also gave an MIC [4] of 1.56 µg/mL (≈ 3.3 µM), an MIC [5] of 1.56 µg/mL (≈ 3.3 µM) and an MIC [6] of 0.78 µg/mL (≈ 1.65 µM). The MIC [7] was 1.56 µg/mL (≈ 3.3 µM) and the MIC [9] was 6.25 µg/mL (≈ 13.2 µM).
`O=C(O)c1ccc(-n2cc(CNc3cccc(OC(F)(F)F)c3)c(-c3ccc(C(F)(F)F)cc3)n2)cc1` gave an MIC [1] of 3.12 µg/mL (≈ 5.98 µM), an MIC [2] of 0.78 µg/mL (≈ 1.5 µM) and an MIC [3] of 0.78 µg/mL (≈ 1.5 µM). The MIC [4] was 0.78 µg/mL (≈ 1.5 µM), the MIC [5] was 0.78 µg/mL (≈ 1.5 µM) and the MIC [6] was 50 µg/mL (≈ 95.9 µM). The MIC [7] was 0.78 µg/mL (≈ 1.5 µM), the MIC [8] was 0.78 µg/mL (≈ 1.5 µM) and the MIC [9] was 3.12 µg/mL (≈ 5.98 µM).
